# Laboratory results as given in ChEMBL document CHEMBL1811874, “The effect of sulfonate leaving groups on the hypoxia-selective toxicity of nitro analogs of the duocarmycins” (Bioorg Med Chem, 2011).
# What was measured:
# [1] = tested on: HT-29; test: Cytotoxicity against human HT-29 cells assessed as reduction of cell density incubated for 4 hrs in oxic (aerobic) condition measured 5 days post dose by SRB assay; assay type: functional, cell-based
# How it was run: (§1)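 Log-phase monolayers given a 4 h drug exposure under aerobic (20% O₂) or anoxic (<20 ppm O₂) conditions. Cells were then stained with sulforhodamine B 5 days later. IC50 was interpolated as the concentration that cut cell density to 50% of same-plate controls. Values are means of two to seven experiments.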
# [2] = tested on: HT-29; test: Hypoxic cytotoxicity ratio, ratio of IC50 for human HT-29 cells in oxic (aerobic) condition to IC50 for human HT-29 cells in hypoxic (anoxic) conditions; assay type: functional
# How it was run: (§2)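 HCR was calculated as IC50(oxic)/IC50(hypoxic) after 4 h drug exposure at 20% O₂ or <20 ppm O₂, with SRB read-out 5 days later.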
# [3] = tested on: SK-OV-3; test: Hypoxic cytotoxicity ratio, ratio of IC50 for human SKOV3 cells in oxic (aerobic) condition to IC50 for human SKOV3 cells in hypoxic (anoxic) conditions; assay type: functional; how it was run: as §2
# [4] = Solubility in alphaMEM culture medium containing 5% FCS at 22 degC; assay type: physicochemical
# How it was run: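 Solubility was measured in αMEM with 5% FCS, equilibrated with 5% CO₂/air, at 22 °C.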
# [5] = tested on: SK-OV-3; test: Cytotoxicity against human SKOV3 cells assessed as reduction of cell density incubated for 4 hrs in oxic (aerobic) condition measured 5 days post dose by SRB assay; assay type: functional, cell-based; how it was run: as §1
# [6] = tested on: SK-OV-3; test: Cytotoxicity against human SKOV3 cells assessed as reduction of cell density incubated for 4 hrs in hypoxic (anoxic) condition measured 5 days post dose by SRB assay; assay type: functional, cell-based; how it was run: as §1
# [7] = tested on: HT-29; test: Cytotoxicity against human HT-29 cells assessed as reduction of cell density incubated for 4 hrs in hypoxic (anoxic) condition measured 5 days post dose by SRB assay; assay type: functional, cell-based; how it was run: as §1
# [8] = Cytotoxicity against human H1299 cells assessed as reduction of cell density incubated for 4 hrs in oxic (aerobic) condition measured 5 days post dose by SRB assay; assay type: functional, cell-based; settings: NCI-H1299; how it was run: as §1
# [9] = tested on: A-375; test: Cytotoxicity against human A375 cells assessed as reduction of cell density incubated for 4 hrs in hypoxic (anoxic) condition measured 5 days post dose by SRB assay; assay type: functional, cell-based; how it was run: as §1
# [10] = tested on: HCT-116; test: Cytotoxicity against human HCT116 cells assessed as reduction of cell density incubated for 4 hrs in hypoxic (anoxic) condition measured 5 days post dose by SRB assay; assay type: functional, cell-based; how it was run: as §1
# [11] = tested on: HCT-116; test: Hypoxic cytotoxicity ratio, ratio of IC50 for human HCT116 cells in oxic (aerobic) condition to IC50 for human HCT116 cells in hypoxic (anoxic) conditions; assay type: functional; how it was run: as §2
# [12] = tested on: PC-3; test: Hypoxic cytotoxicity ratio, ratio of IC50 for human PC3 cells in oxic (aerobic) condition to IC50 for human PC3 cells in hypoxic (anoxic) conditions; assay type: functional; how it was run: as §2
# [13] = tested on: PC-3; test: Cytotoxicity against human PC3 cells assessed as reduction of cell density incubated for 4 hrs in oxic (aerobic) condition measured 5 days post dose by SRB assay; assay type: functional, cell-based; how it was run: as §1
# [14] = tested on: C-33-A; test: Cytotoxicity against human C33A cells assessed as reduction of cell density incubated for 4 hrs in oxic (aerobic) condition measured 5 days post dose by SRB assay; assay type: functional, cell-based; how it was run: as §1
# [15] = tested on: A549; test: Cytotoxicity against human A549 cells assessed as reduction of cell density incubated for 4 hrs in hypoxic (anoxic) condition measured 5 days post dose by SRB assay; assay type: functional, cell-based; how it was run: as §1
# [16] = Hypoxic cytotoxicity ratio, ratio of IC50 for human H1299 cells in oxic (aerobic) condition to IC50 for human H1299 cells in hypoxic (anoxic) conditions; assay type: functional, NCI-H1299; how it was run: as §2
# [17] = tested on: SiHa; test: Cytotoxicity against human SiHa cells assessed as reduction of cell density incubated for 4 hrs in oxic (aerobic) condition measured 5 days post dose by SRB assay; assay type: functional, cell-based; how it was run: as §1
# [18] = tested on: NCI-H460; test: Cytotoxicity against human H460 cells assessed as reduction of cell density incubated for 4 hrs in hypoxic (anoxic) condition measured 5 days post dose by SRB assay; assay type: functional, cell-based; how it was run: as §1
# [19] = tested on: SiHa; test: Cytotoxicity against human SiHa cells assessed as reduction of cell density incubated for 4 hrs in hypoxic (anoxic) condition measured 5 days post dose by SRB assay; assay type: functional, cell-based; how it was run: as §1
# [20] = tested on: C-33-A; test: Cytotoxicity against human C33A cells assessed as reduction of cell density incubated for 4 hrs in hypoxic (anoxic) condition measured 5 days post dose by SRB assay; assay type: functional, cell-based; how it was run: as §1
# [21] = tested on: SiHa; test: Hypoxic cytotoxicity ratio, ratio of IC50 for human SiHa cells in oxic (aerobic) condition to IC50 for human SiHa cells in hypoxic (anoxic) conditions; assay type: functional; how it was run: as §2
# [22] = tested on: A549; test: Hypoxic cytotoxicity ratio, ratio of IC50 for human A549 cells in oxic (aerobic) condition to IC50 for human A549 cells in hypoxic (anoxic) conditions; assay type: functional; how it was run: as §2
# [23] = tested on: A-375; test: Hypoxic cytotoxicity ratio, ratio of IC50 for human A375 cells in oxic (aerobic) condition to IC50 for human A375 cells in hypoxic (anoxic) conditions; assay type: functional; how it was run: as §2
# [24] = Cytotoxicity against human H1299 cells assessed as reduction of cell density incubated for 4 hrs in hypoxic (anoxic) condition measured 5 days post dose by SRB assay; assay type: functional, cell-based; settings: NCI-H1299; how it was run: as §1
# [25] = tested on: A549; test: Cytotoxicity against human A549 cells assessed as reduction of cell density incubated for 4 hrs in oxic (aerobic) condition measured 5 days post dose by SRB assay; assay type: functional, cell-based; how it was run: as §1
# [26] = tested on: C-33-A; test: Hypoxic cytotoxicity ratio, ratio of IC50 for human C33A cells in oxic (aerobic) condition to IC50 for human C33A cells in hypoxic (anoxic) conditions; assay type: functional; how it was run: as §2
# [27] = tested on: HCT-116; test: Cytotoxicity against human HCT116 cells assessed as reduction of cell density incubated for 4 hrs in oxic (aerobic) condition measured 5 days post dose by SRB assay; assay type: functional, cell-based; how it was run: as §1
# [28] = tested on: A549; test: Cytotoxicity against human A549 cells over-expressing human NADPH/cytochrome P450 oxidoreductase assessed as reduction of cell density incubated for 4 hrs in oxic (aerobic) condition measured 5 days post dose by SRB assay; assay type: functional, cell-based; how it was run: as §1
# [29] = tested on: NCI-H460; test: Hypoxic cytotoxicity ratio, ratio of IC50 for human H460 cells in oxic (aerobic) condition to IC50 for human H460 cells in hypoxic (anoxic) conditions; assay type: functional; how it was run: as §2
# [30] = tested on: A549; test: Cytotoxicity against human A549 cells ells over-expressing human NADPH/cytochrome P450 oxidoreductase assessed as reduction of cell density incubated for 4 hrs in hypoxic (anoxic) condition measured 5 days post dose by SRB assay; assay type: functional, cell-based; how it was run: as §1
# [31] = tested on: NCI-H460; test: Cytotoxicity against human H460 cells assessed as reduction of cell density incubated for 4 hrs in oxic (aerobic) condition measured 5 days post dose by SRB assay; assay type: functional, cell-based; how it was run: as §1
# [32] = tested on: PC-3; test: Cytotoxicity against human PC3 cells assessed as reduction of cell density incubated for 4 hrs in hypoxic (anoxic) condition measured 5 days post dose by SRB assay; assay type: functional, cell-based; how it was run: as §1
# [33] = tested on: A-375; test: Cytotoxicity against human A375 cells assessed as reduction of cell density incubated for 4 hrs in oxic (aerobic) condition measured 5 days post dose by SRB assay; assay type: functional, cell-based; how it was run: as §1
# [34] = tested on: A549; test: Hypoxic cytotoxicity ratio, ratio of IC50 for human A549 cells ells over-expressing human NADPH/cytochrome P450 oxidoreductase in oxic (aerobic) condition to IC50 for human A549 cells ells over-expressing human NADPH/cytochrome P450 oxidoreductase in hypoxic (anoxic) conditions; assay type: functional; how it was run: as §2
# [35] = tested on: A549; test: Cytotoxicity against human A549 cells after 24 hrs; assay type: functional, cell-based; settings: A549, 24 h
compound,measurement,setting,value
O=C(c1cc2cc(OCCO)ccc2[nH]1)N1CC(COS(=O)(=O)Cc2ccccc2)c2c1cc([N+](=O)[O-])c1ccccc21 (stereo unspecified),IC50,[1],1800 nM
same,Ratio IC50,[2],2.4
same,Ratio IC50,[3],7.1
same,solubility,[4],46 µM
same,IC50,[5],1200 nM
same,IC50,[6],210 nM
same,IC50,[7],660 nM
CN(C)CCOc1ccc2[nH]c(C(=O)N3CC(COS(=O)(=O)C4CCCCC4)c4c3cc([N+](=O)[O-])c3ccccc43)cc2c1 (stereo unspecified),IC50,[1],410 nM
same,Ratio IC50,[2],2.3
same,Ratio IC50,[3],1.5
same,solubility,[4],22 µM
same,IC50,[5],470 nM
same,IC50,[6],300 nM
same,IC50,[7],200 nM
COc1ccc(/C=C/C(=O)N2CC(CCl)c3c2cc([N+](=O)[O-])c2ccccc32)cc1O (stereo unspecified),IC50,[1],1700 nM
same,Ratio IC50,[2],4.5
same,Ratio IC50,[3],3.3
same,solubility,[4],9 µM
same,IC50,[5],890 nM
same,IC50,[6],400 nM
same,IC50,[7],590 nM
COc1cc2cc(C(=O)N3CC(COS(=O)(=O)Cc4ccccc4)c4c3cc([N+](=O)[O-])c3ccccc43)[nH]c2c(OC)c1OC (stereo unspecified),IC50,[1],9800 nM
same,IC50,[8],510 nM
same,IC50,[9],410 nM
same,IC50,[10],50 nM
same,Ratio IC50,[11],12.1
same,Ratio IC50,[2],37
same,Ratio IC50,[12],10.2
same,IC50,[13],1900 nM
same,Ratio IC50,[3],246
same,IC50,[14],430 nM
same,IC50,[15],400 nM
same,solubility,[4],17 µM
same,Ratio IC50,[16],3.6
same,IC50,[17],3000 nM
same,IC50,[18],100 nM
same,IC50,[19],450 nM
same,IC50,[20],33 nM
same,Ratio IC50,[21],30.1
same,Ratio IC50,[22],3.73
same,Ratio IC50,[23],4.12
same,IC50,[24],160 nM
same,IC50,[25],1080 nM
same,Ratio IC50,[26],15.6
same,IC50,[27],530 nM
same,IC50,[28],930 nM
same,Ratio IC50,[29],7.19
same,IC50,[30],95 nM
same,IC50,[31],250 nM
same,IC50,[5],12000 nM
same,IC50,[32],210 nM
same,IC50,[6],82 nM
same,IC50,[33],1230 nM
same,Ratio IC50,[34],16.5
same,IC50,[7],360 nM
CN(C)CCOc1ccc2[nH]c(C(=O)N3C[C@@H](CCl)c4c3cc(O)c3ccccc43)cc2c1,IC50,[35],0.026 nM
